Laboratory results taken from ChEMBL document CHEMBL1909580, “Branched-chain C-cyano pyranonucleosides: synthesis of 3'-C-cyano & 3'-C-cyano-3'-deoxy pyrimidine pyranonucleosides as novel cytotoxic agents” (Eur J Med Chem, 2011).
Active and inactive are the calls of the source. The rule behind the calls is not given here.

How the values were obtained:
Human alphaherpesvirus 1 = experiment: Antiviral activity against HSV1 infected in human HEL cells assessed as inhibition of virus-induced cytopathicity at 100 uM; assay type: functional, organism-based
In short: (§1)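 Confluent cell monolayers in microtiter plates were inoculated with 100 CCID50 of virus in the presence of varying test concentrations. 1 CCID50 is the virus dose infecting 50% of cultures. Cytopathicity was scored once it was complete in untreated virus-infected controls.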

Human alphaherpesvirus 2 = experiment: Antiviral activity against HSV2 infected in human HEL cells assessed as inhibition of virus-induced cytopathicity at 100 uM; assay type: functional, organism-based; in short: as §1
Vaccinia virus = experiment: Antiviral activity against Vaccinia virus infected in human HEL cells assessed as inhibition of virus-induced cytopathicity at 100 uM; assay type: functional, organism-based; conditions: Orthopoxvirus vaccinia
In short: (§2)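 Confluent cell monolayers were infected with 100 CCID50 of virus (1 CCID50 infects 50% of cultures) in the presence of varying concentrations of test compound. Virus-induced cytopathicity was scored once it was complete in the untreated infected controls.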

[1] = tested on: Vesicular stomatitis virus; experiment: Antiviral activity against VSV infected in human HEL cells assessed as inhibition of virus-induced cytopathicity at 100 uM; assay type: functional, organism-based; in short: as §2
Human respirovirus 3 = experiment: Antiviral activity against Parainfluenza 3 virus infected in african green monkey Vero cells assessed as inhibition of virus-induced cytopathicity at 100 uM; assay type: functional, organism-based; in short: as §1
[2] = tested on: Mammalian orthoreovirus 1; experiment: Antiviral activity against Reovirus1 infected in african green monkey Vero cells assessed as inhibition of virus-induced cytopathicity at 100 uM; assay type: functional, organism-based; in short: as §1
Coxsackievirus B4 [3] = experiment: Antiviral activity against Coxsackievirus B4 infected in african green monkey Vero cells assessed as inhibition of virus-induced cytopathicity at 100 uM; assay type: functional, organism-based; in short: as §1
Punta Toro virus = experiment: Antiviral activity against Punta Toro virus infected in african green monkey Vero cells assessed as inhibition of virus-induced cytopathicity at 100 uM; assay type: functional, organism-based; in short: as §1
[4] = tested on: Vesicular stomatitis virus; experiment: Antiviral activity against VSV infected in human HeLa cells assessed as inhibition of virus-induced cytopathicity at 100 uM; assay type: functional, organism-based; in short: as §2
Coxsackievirus B4 [5] = experiment: Antiviral activity against Coxsackievirus B4 infected in human HeLa cells assessed as inhibition of virus-induced cytopathicity at 100 uM; assay type: functional, organism-based; in short: as §1
[6] = tested on: Respiratory syncytial virus; experiment: Antiviral activity against RSV infected in human HeLa cells assessed as inhibition of virus-induced cytopathicity at 100 uM; assay type: functional, organism-based; in short: as §1
Influenza A virus [7] = experiment: Antiviral activity against influenza A virus H1N1 infected in MDCK cells assessed as inhibition of virus-induced cytopathicity at 100 uM; assay type: functional, organism-based; in short: as §2
Influenza A virus [8] = experiment: Antiviral activity against influenza A virus H3N2 infected in MDCK cells assessed as inhibition of virus-induced cytopathicity at 100 uM; assay type: functional, organism-based; in short: as §2
Influenza B virus = experiment: Antiviral activity against influenza B virus infected in MDCK cells assessed as inhibition of virus-induced cytopathicity at 100 uM; assay type: functional, organism-based; in short: as §2
Feline coronavirus = experiment: Antiviral activity against Feline coronavirus infected in feline CRFK cells assessed as inhibition of virus-induced cytopathicity at 100 uM; assay type: functional, organism-based; in short: as §1
Felid alphaherpesvirus 1 = experiment: Antiviral activity against Feline herpesvirus infected in […] cells assessed as inhibition of virus-induced cytopathicity at 100 uM; assay type: functional, organism-based
[9] = tested on: Human immunodeficiency virus 1; experiment: Antiviral activity against HIV1 3B infected in CEM cells assessed as inhibition of virus-induced cytopathicity at 100 uM; assay type: functional, organism-based; conditions: CCRF-CEM
In short: (§3)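 Virus stocks were titrated in CEM cells as CCID50. CEM cells at ~3 × 10^5 cells/ml were infected with ~100 CCID50 and immediately added to wells holding various test concentrations. After 4 days at 37 °C, giant cell formation was scored microscopically.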

[10] = tested on: Human immunodeficiency virus 2; experiment: Antiviral activity against HIV-2 ROD infected in CEM cells assessed as inhibition of virus-induced cytopathicity at 100 uM; assay type: functional, organism-based; conditions: ISOLATE ROD, CCRF-CEM; in short: as §3
L1210 = experiment: Cytostatic activity against mouse L1210 cells; assay type: functional, cell-based
In short: (§4)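 Cell proliferation was measured with the test agents present. IC50 is the concentration giving 50% inhibition of proliferation, given as the mean ± S.D. of 2–3 independent experiments.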

CCRF-CEM = experiment: Cytostatic activity against human CEM cells; assay type: functional, cell-based
In short: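 Uninfected CEM cells were run in parallel with the HIV assay for 4 days at 37 °C. IC50 is the concentration inhibiting cell proliferation by 50%, given as the mean ± S.D. of 2–3 independent experiments.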

HeLa = experiment: Cytostatic activity against human HeLa cells; assay type: functional, cell-based; in short: as §4

In the case of `N#C[C@]1(O)[C@H](O)[C@@H](CO)O[C@@H](n2ccc(O)nc2=O)[C@@H]1O`, the inhibition (Human alphaherpesvirus 1) is reported as “inactive”, the inhibition (Human alphaherpesvirus 2) is reported as “inactive” and the inhibition (Vaccinia virus) is reported as “inactive”. For the same molecule, the inhibition [1] was “inactive”, the inhibition (Human respirovirus 3) was “inactive” and the inhibition [2] was “inactive”. The inhibition (Coxsackievirus B4 [3]) was “inactive”, the inhibition (Punta Toro virus) was “inactive” and the inhibition [4] was “inactive”. The inhibition (Coxsackievirus B4 [5]) was “inactive”, the inhibition [6] was “inactive” and the inhibition (Influenza A virus [7]) was “inactive”. The inhibition (Influenza A virus [8]) was “inactive”, the inhibition (Influenza B virus) was “inactive” and the inhibition (Feline coronavirus) was “inactive”. The inhibition (Felid alphaherpesvirus 1) was “inactive”, the inhibition [9] was “inactive” and the inhibition [10] was “inactive”. For the same molecule, the IC50 (L1210) was 417 µM, the IC50 (CCRF-CEM) was over 500 µM and the IC50 (HeLa) was over 500 µM.

With `N#C[C@]1(O)[C@H](O)[C@@H](CO)O[C@@H](n2ccc(N)nc2=O)[C@@H]1O` the inhibition (Human alphaherpesvirus 1) was “inactive”, the inhibition (Human alphaherpesvirus 2) was “inactive” and the inhibition (Vaccinia virus) was “inactive”. The inhibition [1] was “inactive”, the inhibition (Human respirovirus 3) was “inactive” and the inhibition [2] was “inactive”. The inhibition (Coxsackievirus B4 [3]) was “inactive”, the inhibition (Punta Toro virus) was “inactive” and the inhibition [4] was “inactive”. For the same molecule, the inhibition (Coxsackievirus B4 [5]) was “inactive”, the inhibition [6] was “inactive” and the inhibition (Influenza A virus [7]) was “inactive”. The inhibition (Influenza A virus [8]) was “inactive”, the inhibition (Influenza B virus) was “inactive” and the inhibition (Feline coronavirus) was “inactive”. The inhibition (Felid alphaherpesvirus 1) was “inactive”, the inhibition [9] was “inactive” and the inhibition [10] was “inactive”. It also gave an IC50 (L1210) of 147 µM, an IC50 (CCRF-CEM) of over 500 µM and an IC50 (HeLa) of 377 µM.

In the case of `N#C[C@H]1[C@@H](O)[C@H](n2ccc(O)nc2=O)O[C@H](CO)[C@H]1O`, the inhibition (Human alphaherpesvirus 1) is reported as “inactive”, the inhibition (Human alphaherpesvirus 2) is reported as “inactive” and the inhibition (Vaccinia virus) is reported as “inactive”. The inhibition [1] was “inactive”, the inhibition (Human respirovirus 3) was “inactive” and the inhibition [2] was “inactive”. The inhibition (Coxsackievirus B4 [3]) was “inactive”, the inhibition (Punta Toro virus) was “inactive” and the inhibition [4] was “inactive”. The inhibition (Coxsackievirus B4 [5]) was “inactive”, the inhibition [6] was “inactive” and the inhibition (Influenza A virus [7]) was “inactive”. The inhibition (Influenza A virus [8]) was “inactive”, the inhibition (Influenza B virus) was “inactive” and the inhibition (Feline coronavirus) was “inactive”. The inhibition (Felid alphaherpesvirus 1) was “inactive”, the inhibition [9] was “inactive” and the inhibition [10] was “inactive”. The IC50 (L1210) was over 500 µM, the IC50 (CCRF-CEM) was over 500 µM and the IC50 (HeLa) was 811 µM.

For `N#C[C@]1(O)[C@H](O)[C@@H](CO)O[C@@H](n2cc(F)c(O)nc2=O)[C@@H]1O`, the inhibition (Human alphaherpesvirus 1) was “inactive”, the inhibition (Human alphaherpesvirus 2) was “inactive” and the inhibition (Vaccinia virus) was “inactive”. The inhibition [1] was “inactive”, the inhibition (Human respirovirus 3) was “inactive” and the inhibition [2] was “inactive”. For the same molecule, the inhibition (Coxsackievirus B4 [3]) was “inactive”, the inhibition (Punta Toro virus) was “inactive” and the inhibition [4] was “inactive”. The inhibition (Coxsackievirus B4 [5]) was “inactive”, the inhibition [6] was “inactive” and the inhibition (Influenza A virus [7]) was “inactive”. For the same molecule, the inhibition (Influenza A virus [8]) was “inactive”, the inhibition (Influenza B virus) was “inactive” and the inhibition (Feline coronavirus) was “inactive”. For the same molecule, the inhibition (Felid alphaherpesvirus 1) was “inactive”, the inhibition [9] was “inactive” and the inhibition [10] was “inactive”. For the same molecule, the IC50 (L1210) was 1.9 µM, the IC50 (CCRF-CEM) was 32 µM and the IC50 (HeLa) was 4.5 µM.

With `N#C[C@H]1[C@@H](O)[C@H](n2cc(F)c(O)nc2=O)O[C@H](CO)[C@H]1O` the inhibition (Human alphaherpesvirus 1) was “inactive”, the inhibition (Human alphaherpesvirus 2) was “inactive” and the inhibition (Vaccinia virus) was “inactive”. The inhibition [1] was “inactive”, the inhibition (Human respirovirus 3) was “inactive” and the inhibition [2] was “inactive”. For the same molecule, the inhibition (Coxsackievirus B4 [3]) was “inactive”, the inhibition (Punta Toro virus) was “inactive” and the inhibition [4] was “inactive”. For the same molecule, the inhibition (Coxsackievirus B4 [5]) was “inactive”, the inhibition [6] was “inactive” and the inhibition (Influenza A virus [7]) was “inactive”. For the same molecule, the inhibition (Influenza A virus [8]) was “inactive”, the inhibition (Influenza B virus) was “inactive” and the inhibition (Feline coronavirus) was “inactive”. The inhibition (Felid alphaherpesvirus 1) was “inactive”, the inhibition [9] was “inactive” and the inhibition [10] was “inactive”. The IC50 (L1210) was 550 µM, the IC50 (CCRF-CEM) was over 500 µM and the IC50 (HeLa) was 819 µM.

In the case of `Cc1cn([C@@H]2O[C@H](CO)[C@@H](O)[C@@](O)(C#N)[C@H]2O)c(=O)nc1O`, the inhibition (Human alphaherpesvirus 1) is reported as “inactive”, the inhibition (Human alphaherpesvirus 2) is reported as “inactive” and the inhibition (Vaccinia virus) is reported as “inactive”. The inhibition [1] was “inactive”, the inhibition (Human respirovirus 3) was “inactive” and the inhibition [2] was “inactive”. The inhibition (Coxsackievirus B4 [3]) was “inactive”, the inhibition (Punta Toro virus) was “inactive” and the inhibition [4] was “inactive”. The inhibition (Coxsackievirus B4 [5]) was “inactive”, the inhibition [6] was “inactive” and the inhibition (Influenza A virus [7]) was “inactive”. For the same molecule, the inhibition (Influenza A virus [8]) was “inactive”, the inhibition (Influenza B virus) was “inactive” and the inhibition (Feline coronavirus) was “inactive”. The inhibition (Felid alphaherpesvirus 1) was “inactive”, the inhibition [9] was “inactive” and the inhibition [10] was “inactive”. It also gave an IC50 (L1210) of 539 µM, an IC50 (CCRF-CEM) of over 500 µM and an IC50 (HeLa) of over 500 µM.

With `Cc1cn([C@@H]2O[C@H](CO)[C@@H](O)[C@@H](C#N)[C@H]2O)c(=O)nc1O` the inhibition (Human alphaherpesvirus 1) was “inactive”, the inhibition (Human alphaherpesvirus 2) was “inactive” and the inhibition (Vaccinia virus) was “inactive”. The inhibition [1] was “inactive”, the inhibition (Human respirovirus 3) was “inactive” and the inhibition [2] was “inactive”. For the same molecule, the inhibition (Coxsackievirus B4 [3]) was “inactive”, the inhibition (Punta Toro virus) was “inactive” and the inhibition [4] was “inactive”. The inhibition (Coxsackievirus B4 [5]) was “inactive”, the inhibition [6] was “inactive” and the inhibition (Influenza A virus [7]) was “inactive”. For the same molecule, the inhibition (Influenza A virus [8]) was “inactive”, the inhibition (Influenza B virus) was “inactive” and the inhibition (Feline coronavirus) was “inactive”. The inhibition (Felid alphaherpesvirus 1) was “inactive”, the inhibition [9] was “inactive” and the inhibition [10] was “inactive”. For the same molecule, the IC50 (L1210) was over 750 µM, the IC50 (CCRF-CEM) was over 750 µM and the IC50 (HeLa) was over 750 µM.

`O=c1[nH]cc(F)c(=O)[nH]1` [FLUOROURACIL] was tested, and the IC50 (L1210) was 0.49 µM, the IC50 (CCRF-CEM) was 18 µM and the IC50 (HeLa) was 0.54 µM.

With `N#C[C@H]1[C@@H](O)[C@H](n2ccc(N)nc2=O)O[C@H](CO)[C@H]1O` the inhibition (Human alphaherpesvirus 1) was “inactive”, the inhibition (Human alphaherpesvirus 2) was “inactive” and the inhibition (Vaccinia virus) was “inactive”. The inhibition [1] was “inactive”, the inhibition (Human respirovirus 3) was “inactive” and the inhibition [2] was “inactive”. For the same molecule, the inhibition (Coxsackievirus B4 [3]) was “inactive”, the inhibition (Punta Toro virus) was “inactive” and the inhibition [4] was “inactive”. For the same molecule, the inhibition (Coxsackievirus B4 [5]) was “inactive”, the inhibition [6] was “inactive” and the inhibition (Influenza A virus [7]) was “inactive”. The inhibition (Influenza A virus [8]) was “inactive”, the inhibition (Influenza B virus) was “inactive” and the inhibition (Feline coronavirus) was “inactive”. The inhibition (Felid alphaherpesvirus 1) was “inactive”, the inhibition [9] was “inactive” and the inhibition [10] was “inactive”. For the same molecule, the IC50 (L1210) was over 750 µM, the IC50 (CCRF-CEM) was over 750 µM and the IC50 (HeLa) was over 750 µM.
